{"source": "ChEMBL document CHEMBL2380219", "about": "“Physalin A induces apoptotic cell death and protective autophagy in HT1080 human fibrosarcoma cells” (J Nat Prod, 2013)", "type_in_all_cases": "functional, cell-based", "key": {"HT-1080 [1]": {"tested_on": "HT-1080", "assay": "Induction of autophagy in human HT1080 cells assessed as conversion from LC31to LC32 at 10 uM pretreated with 3MA for 1 hr prior to compound addition measured after 24 hrs by Western blotting analysis", "in_short": "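HT1080 cells pretreated 1 h with 1 mM 3MA or 1 nM rapamycin, then 10 μM added for 24 h. Adherent and floating cells lysed in Hepes pH 7.4/Triton buffer. Equal protein on 12% SDS-PAGE and nitrocellulose, probed for beclin 1 and LC3, ECL detection. Normalized to β-actin, n = 3.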"}, "HT-1080 [2]": {"tested_on": "HT-1080", "assay": "Induction of apoptosis in human HT1080 cells assessed as increase in PARP cleavage at 10 uM pretreated with 3MA for 1 hr prior to compound addition measured after 24 hrs by Western blotting analysis", "in_short": "(§1)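 HT1080 cells pretreated 1 h with 1 mM 3MA or 1 nM rapamycin, then co-incubated with 10 μM for 24 h. Adherent and floating cells lysed in Hepes pH 7.4/Triton buffer. 12% SDS-PAGE, nitrocellulose, antibodies against Fas, FADD, caspase-8, caspase-3, PARP and ICAD, ECL detection. Densities normalized to β-actin; n = 3.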"}, "HT-1080 [3]": {"tested_on": "HT-1080", "assay": "Induction of apoptosis in human HT1080 cells assessed as increase in procaspase-3 cleavage at 10 uM pretreated with 3MA for 1 hr prior to compound addition measured after 24 hrs by Western blotting analysis", "in_short": "as §1"}, "HT-1080 [4]": {"tested_on": "HT-1080", "assay": "Induction of apoptosis in human HT1080 cells expressing beclin 1 siRNA assessed as increase in procaspase-3 cleavage at 10 uM after 24 hrs by Western blotting analysis relative to control", "in_short": "(§2)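 Beclin 1 or nonspecific siRNA transfected into HT1080 cells (5 × 10^5 seeded a day earlier; transfection mixture for 7 h at 37 °C, then normal medium, 24 h before harvest). Cells then got 10 μM for 24 h. Adherent plus floating cells lysed in Hepes pH 7.4/Triton buffer at 4 °C for 60 min. Equal protein on 12% SDS-PAGE, nitrocellulose, ECL. Bands normalized to β-actin, n = 3.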"}, "HT-1080 [5]": {"tested_on": "HT-1080", "assay": "Induction of autophagy in human HT1080 cells assessed as conversion from LC31to LC32 at 10 uM by Western blotting analysis", "conditions": "TDE = time-dependent effect", "in_short": "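HT1080 cells exposed to 10 μM for 6, 12, 18 and 24 h, then lysed in Hepes pH 7.4/Triton buffer at 4 °C for 60 min. Equal protein run on 12% SDS-PAGE, blotted to nitrocellulose, probed for beclin 1 and LC3, ECL detection. Densities taken relative to β-actin, n = 3.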"}, "HT-1080 [6]": {"tested_on": "HT-1080", "assay": "Induction of apoptosis in human HT1080 cells assessed as change in cytosolic BID expression at 10 uM after 6 to 24 hrs by Western blotting analysis", "in_short": "(§3)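 HT1080 cells treated with 10 μM for 6, 12, 18 and 24 h. Adherent and floating cells lysed 60 min at 4 °C in Hepes pH 7.4/1% Triton X-100 buffer with phosphatase and protease inhibitors. Equal protein run on 12% SDS-PAGE, transferred to nitrocellulose, probed with specific antibodies, HRP/ECL detection. Band density normalized to β-actin; n = 3.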"}, "HT-1080 [7]": {"tested_on": "HT-1080", "assay": "Induction of apoptosis in human HT1080 cells assessed as increase in apoptotic ratio at 10 uM pretreated with 3MA for 1 hr prior to compound addition measured after 24 hrs by propidium iodide staining-based FACS flow cytometric analysis"}, "HL-60": {"tested_on": "HL-60", "assay": "Cytotoxicity against human HL60 cells assessed as growth inhibition after 24 hrs by MTT assay", "in_short": "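Seeded 0.8 × 10^4 cells/well, cultured 24 h, then exposed to 0, 10, 20, 40 or 80 μM for 24 h (DMSO <0.05%) in RPMI 1640 or MEM with 10% FBS. Adherent lines rinsed with PBS, given MTT 2 h at 37 °C. Suspension lines (U937, HL60) given MTT 2 h, then centrifuged. Formazan dissolved in DMSO, A492 read. Inhibition % = (control − sample)/(control − blank) × 100.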"}, "HT-1080 [8]": {"tested_on": "HT-1080", "assay": "Induction of apoptosis in human HT1080 cells assessed as procaspase-8 cleavage at 10 uM by Western blotting analysis", "conditions": "TDE = time-dependent effect"}, "HT-1080 [9]": {"tested_on": "HT-1080", "assay": "Induction of apoptosis in human HT1080 cells assessed as appearance of cleaved procaspase-9 at 10 uM after 6 to 24 hrs by Western blotting analysis", "in_short": "as §3"}, "HT-1080 [10]": {"tested_on": "HT-1080", "assay": "Induction of apoptosis in human HT1080 cells assessed as downregulation of ICAD at 10 uM pretreated with 3MA for 1 hr prior to compound addition measured after 24 hrs by Western blotting analysis", "in_short": "as §1"}, "HT-1080 [11]": {"tested_on": "HT-1080", "assay": "Cytotoxicity against human HT1080 cells assessed as growth inhibition at 10 uM pretreated with z-LEHD-FMK for 1 hr prior to compound addition measured after 24 hrs by MTT assay", "in_short": "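HT1080 seeded 0.8 × 10^4 cells/well. MTT 2 h at 37 °C, formazan in DMSO, A492 read. Inhibition % calculated against untreated and blank wells.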"}, "HT-1080 [12]": {"tested_on": "HT-1080", "assay": "Induction of apoptosis in human HT1080 cells assessed as increase in procaspase-8 cleavage at 10 uM pretreated with rapamycin for 1 hr prior to compound addition measured after 24 hrs by Western blotting analysis", "in_short": "as §1"}, "HT-1080 [13]": {"tested_on": "HT-1080", "assay": "Induction of apoptosis in human HT1080 cells assessed as increase in PARP cleavage at 10 uM pretreated with rapamycin for 1 hr prior to compound addition measured after 24 hrs by Western blotting analysis", "in_short": "as §1"}, "HT-1080 [14]": {"tested_on": "HT-1080", "assay": "Induction of apoptosis in human HT1080 cells assessed as downregulation of ICAD at 10 uM pretreated with rapamycin for 1 hr prior to compound addition measured after 24 hrs by Western blotting analysis", "in_short": "as §1"}, "HT-1080 [15]": {"tested_on": "HT-1080", "assay": "Induction of autophagy in human HT1080 cells assessed as increase in autophagy ratio at 10 uM pretreated with 3MA for 1 hr prior to compound addition measured after 24 hrs by MDC staining-based FACS flow cytometric analysis", "in_short": "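HT1080 cells seeded at 3 × 10^5 per flask and grown 24 h. Pretreated 1 h with 1 mM 3MA or 1 nM rapamycin, then 10 μM for 24 h. Collected cells stained with 0.05 mM MDC at 37 °C for 1 h. MDC-positive ratio measured by flow cytometry, n = 3, mean ± SD.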"}, "HT-1080 [16]": {"tested_on": "HT-1080", "assay": "Induction of apoptosis in human HT1080 cells expressing beclin 1 siRNA assessed as increase in procaspase-8 cleavage at 10 uM after 24 hrs by Western blotting analysis relative to control", "in_short": "as §2"}, "HT-1080 [17]": {"tested_on": "HT-1080", "assay": "Induction of apoptosis in human HT1080 cells assessed as increase in apoptotic ratio at 10 uM pretreated with rapamycin for 1 hr prior to compound addition measured after 24 hrs by propidium iodide staining-based FACS flow cytometric analysis"}, "HT-1080 [18]": {"tested_on": "HT-1080", "assay": "Induction of autophagy in human HT1080 cells assessed as increase in autophagolysosomes at 10 uM by MDC staining-based fluorescence microscopic analysis", "in_short": "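HT1080 cells at 2 × 10^4 per well, cultured 24 h, then given 10 μM for 24 h. Stained with 0.05 mM MDC at 37 °C for 1 h. Autophagolysosomes viewed by fluorescence microscopy at 200×.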"}}, "note": "The source made the active and inactive calls. The calls are words filed in the database; no cut-off is given here."}
{"molecule": "C=C1C(=O)O[C@@H]2C[C@@]1(C)[C@@H]1C(=O)[C@]3(O)O[C@]14[C@@]2(C)OC(=O)[C@@]4(O)CC[C@H]1[C@H]3[C@H](O)C=C2CC=CC(=O)[C@@]21C", "note": "[PHYSALIN A]", "values": [{"measurement": "Activity", "setting": "HT-1080 [1]", "result": "inactive"}, {"measurement": "Activity", "setting": "HT-1080 [2]", "result": "Active"}, {"measurement": "Activity", "setting": "HT-1080 [3]", "result": "Active"}, {"measurement": "Activity", "setting": "HT-1080 [4]", "result": "Active"}, {"measurement": "Activity", "setting": "HT-1080 [5]", "result": "tde"}, {"measurement": "Activity", "setting": "HT-1080 [6]", "result": "inactive"}, {"measurement": "Activity", "setting": "HT-1080 [7]", "result": "Active"}, {"measurement": "growth inhibition (GI)", "setting": "HL-60", "result": "Dose-dependent effect"}, {"measurement": "Activity", "setting": "HT-1080 [8]", "result": "tde"}, {"measurement": "Activity", "setting": "HT-1080 [9]", "result": "inactive"}, {"measurement": "Activity", "setting": "HT-1080 [10]", "result": "Active"}, {"measurement": "growth inhibition (GI)", "setting": "HT-1080 [11]", "result": "inactive"}, {"measurement": "Activity", "setting": "HT-1080 [12]", "result": "inactive"}, {"measurement": "Activity", "setting": "HT-1080 [13]", "result": "inactive"}, {"measurement": "Activity", "setting": "HT-1080 [14]", "result": "inactive"}, {"measurement": "Activity", "setting": "HT-1080 [15]", "result": "inactive"}, {"measurement": "Activity", "setting": "HT-1080 [16]", "result": "Active"}, {"measurement": "Activity", "setting": "HT-1080 [17]", "result": "inactive"}, {"measurement": "Activity", "setting": "HT-1080 [18]", "result": "Active"}]}
